Results published in ChEMBL document CHEMBL5661979, “Pharmacological inhibition of BMK1 suppresses tumor growth through promyelocytic leukemia protein” (Cancer Cell, 2010).

Columns and labels:
[1] = molecular target: Serine/threonine-protein kinase PLK4 (Homo sapiens) (UniProt O00444); test: Inhibition of PLK4 (unknown origin) assessed as remaining activity at 10 uM by ATP-competition binding assay relative to control
[2] = molecular target: Mitogen-activated protein kinase 3 (Homo sapiens, UniProt P27361); test: Inhibition of ERK1 in human HeLa cells lysate pre incubated for 15 mins followed by ATP acyl phosphate probe addition and measured after 10 mins by LC-MS/MS analysis; format: subcellular
[3] = molecular target: Serine/threonine-protein kinase Nek7 (Homo sapiens, UniProt Q8TDX7); test: Inhibition of NEK7 in human HeLa cells lysate at 50 uM pre incubated for 15 mins followed by ADP acyl phosphate probe addition and measured after 10 mins by LC-MS/MS analysis relative to control; format: subcellular; settings: time 25.0 min
[4] = molecular target: T1, Serine/threonine-protein kinase 3 (Homo sapiens) (UniProt Q13188); test: Inhibition of MST2 in human HeLa cells lysate at 2 uM pre incubated for 15 mins followed by ADP acyl phosphate probe addition and measured after 10 mins by LC-MS/MS analysis relative to control; format: subcellular; settings: time 25.0 min
T1 sequence (whole entry): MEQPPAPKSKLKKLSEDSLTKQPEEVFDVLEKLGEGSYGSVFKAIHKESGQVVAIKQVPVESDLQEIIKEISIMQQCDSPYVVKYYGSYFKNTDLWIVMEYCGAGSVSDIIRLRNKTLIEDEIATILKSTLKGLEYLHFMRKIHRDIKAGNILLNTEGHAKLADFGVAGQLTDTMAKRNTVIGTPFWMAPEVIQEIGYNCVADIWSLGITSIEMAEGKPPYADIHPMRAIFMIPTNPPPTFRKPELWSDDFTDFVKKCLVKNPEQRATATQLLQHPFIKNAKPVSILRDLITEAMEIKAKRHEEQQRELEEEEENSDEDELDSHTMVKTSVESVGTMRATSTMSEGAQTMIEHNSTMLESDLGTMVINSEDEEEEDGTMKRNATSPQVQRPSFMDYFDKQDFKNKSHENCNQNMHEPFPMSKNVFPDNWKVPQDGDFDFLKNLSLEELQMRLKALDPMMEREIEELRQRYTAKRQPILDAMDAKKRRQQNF

[5] = Inhibition of NEK6/7 in human HeLa cells lysate at 2 uM pre incubated for 15 mins followed by ADP acyl phosphate probe addition and measured after 10 mins by LC-MS/MS analysis relative to control; settings: 25 min, condition cancer
[6] = molecular target: Calcium/calmodulin-dependent protein kinase type 1D (Homo sapiens, UniProt Q8IU85); test: Inhibition of CAMK1d in human HeLa cells lysate at 2 uM pre incubated for 15 mins followed by ADP acyl phosphate probe addition and measured after 10 mins by LC-MS/MS analysis relative to control; format: subcellular; settings: time 25.0 min
How it was run: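 KiNativ-type profiling in HeLa lysate (5 mg/mL total protein). Lysate preincubated 15 min with inhibitor at 50, 10, 2, 0.8 or 0 μM, then ATP or ADP acylphosphate probe added (5 μM final) for 10 min. Reaction stopped with urea and analysed by targeted MS, using up to four fragment ions per kinase peptide-probe conjugate. % inhibition calculated against untreated lysate. Duplicate reactions.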

[7] = molecular target: T2, Serine/threonine-protein kinase tousled-like 1 (Homo sapiens) (UniProt Q9UKI8); test: Inhibition of TLK1 in human HeLa cells lysate at 2 uM pre incubated for 15 mins followed by ADP acyl phosphate probe addition and measured after 10 mins by LC-MS/MS analysis relative to control; format: subcellular; settings: time 25.0 min
T2 sequence (whole entry): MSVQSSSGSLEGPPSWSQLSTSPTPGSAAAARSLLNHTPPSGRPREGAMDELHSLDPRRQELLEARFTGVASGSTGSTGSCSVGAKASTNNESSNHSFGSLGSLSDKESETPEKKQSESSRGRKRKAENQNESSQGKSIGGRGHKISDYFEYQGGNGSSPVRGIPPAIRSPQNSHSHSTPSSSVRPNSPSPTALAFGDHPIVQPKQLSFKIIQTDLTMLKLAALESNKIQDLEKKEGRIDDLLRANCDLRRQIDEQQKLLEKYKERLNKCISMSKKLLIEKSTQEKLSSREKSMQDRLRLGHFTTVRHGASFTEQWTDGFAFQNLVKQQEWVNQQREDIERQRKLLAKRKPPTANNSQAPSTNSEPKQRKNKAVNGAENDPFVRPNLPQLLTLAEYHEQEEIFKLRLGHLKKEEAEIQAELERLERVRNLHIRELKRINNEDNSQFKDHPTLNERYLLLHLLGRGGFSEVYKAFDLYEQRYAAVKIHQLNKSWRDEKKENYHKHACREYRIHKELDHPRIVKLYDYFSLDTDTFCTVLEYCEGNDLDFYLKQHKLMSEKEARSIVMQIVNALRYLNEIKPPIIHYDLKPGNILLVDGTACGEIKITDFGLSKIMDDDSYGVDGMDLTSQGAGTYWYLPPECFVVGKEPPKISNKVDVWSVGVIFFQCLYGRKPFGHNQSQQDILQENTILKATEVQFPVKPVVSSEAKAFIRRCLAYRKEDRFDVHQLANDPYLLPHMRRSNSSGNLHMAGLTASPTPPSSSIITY

Wee1-like protein kinase = Wee1-like protein kinase (Homo sapiens, UniProt P30291); test: Inhibition of Wee1 in human HeLa cells lysate at 50 uM pre incubated for 15 mins followed by ATP acyl phosphate probe addition and measured after 10 mins by LC-MS/MS analysis relative to control; format: subcellular; settings: time 25.0 min
[8] = Inhibition of PKD1/2 in human HeLa cells lysate at 10 uM pre incubated for 15 mins followed by ATP acyl phosphate probe addition and measured after 10 mins by LC-MS/MS analysis relative to control; settings: 25 min, condition cancer
[9] = molecular target: Ribosomal protein S6 kinase alpha-1 (Homo sapiens, UniProt Q15418); test: Inhibition of RSK1 domain 2 in human HeLa cells lysate at 2 uM pre incubated for 15 mins followed by ATP acyl phosphate probe addition and measured after 10 mins by LC-MS/MS analysis relative to control; format: subcellular; settings: time 25.0 min
[10] = molecular target: T3, Phosphorylase b kinase gamma catalytic chain, liver/testis isoform (Homo sapiens) (UniProt P15735); test: Inhibition of PHKg2 in human HeLa cells lysate at 2 uM pre incubated for 15 mins followed by ATP acyl phosphate probe addition and measured after 10 mins by LC-MS/MS analysis relative to control; format: subcellular; settings: time 25.0 min
T3 sequence (whole entry): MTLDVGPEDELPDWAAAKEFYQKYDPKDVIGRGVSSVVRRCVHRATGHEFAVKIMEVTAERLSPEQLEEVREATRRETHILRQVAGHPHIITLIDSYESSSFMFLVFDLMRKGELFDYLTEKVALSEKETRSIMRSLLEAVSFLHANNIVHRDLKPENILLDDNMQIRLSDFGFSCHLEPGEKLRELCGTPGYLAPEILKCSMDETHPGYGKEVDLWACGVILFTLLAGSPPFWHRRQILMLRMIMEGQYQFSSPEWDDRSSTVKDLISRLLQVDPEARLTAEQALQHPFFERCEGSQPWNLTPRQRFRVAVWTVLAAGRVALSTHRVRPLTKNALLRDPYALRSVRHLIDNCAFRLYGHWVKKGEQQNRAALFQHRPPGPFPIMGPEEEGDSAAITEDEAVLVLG

Wee1-like protein kinase, sequence (P30291 whole entry, looked up): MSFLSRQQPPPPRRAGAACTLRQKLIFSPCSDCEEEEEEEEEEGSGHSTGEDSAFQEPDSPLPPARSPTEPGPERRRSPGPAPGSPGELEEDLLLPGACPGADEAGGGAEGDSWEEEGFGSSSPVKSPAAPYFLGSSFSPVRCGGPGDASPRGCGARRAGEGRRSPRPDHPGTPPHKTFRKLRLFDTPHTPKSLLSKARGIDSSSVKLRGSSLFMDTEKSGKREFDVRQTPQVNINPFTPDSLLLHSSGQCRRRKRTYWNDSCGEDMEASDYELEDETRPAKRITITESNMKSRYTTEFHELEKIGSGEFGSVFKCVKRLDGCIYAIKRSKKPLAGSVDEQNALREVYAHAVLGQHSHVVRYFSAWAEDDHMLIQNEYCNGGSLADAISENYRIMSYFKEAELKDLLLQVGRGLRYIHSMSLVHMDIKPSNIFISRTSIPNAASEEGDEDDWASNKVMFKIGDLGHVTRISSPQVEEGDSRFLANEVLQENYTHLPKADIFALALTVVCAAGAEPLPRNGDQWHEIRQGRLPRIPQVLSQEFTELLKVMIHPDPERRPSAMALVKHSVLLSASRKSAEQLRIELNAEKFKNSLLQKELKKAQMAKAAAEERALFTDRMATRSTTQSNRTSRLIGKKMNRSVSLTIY
Ribosomal protein S6 kinase alpha-1, sequence (Q15418 whole entry, the tested form may be a part, canonical isoform): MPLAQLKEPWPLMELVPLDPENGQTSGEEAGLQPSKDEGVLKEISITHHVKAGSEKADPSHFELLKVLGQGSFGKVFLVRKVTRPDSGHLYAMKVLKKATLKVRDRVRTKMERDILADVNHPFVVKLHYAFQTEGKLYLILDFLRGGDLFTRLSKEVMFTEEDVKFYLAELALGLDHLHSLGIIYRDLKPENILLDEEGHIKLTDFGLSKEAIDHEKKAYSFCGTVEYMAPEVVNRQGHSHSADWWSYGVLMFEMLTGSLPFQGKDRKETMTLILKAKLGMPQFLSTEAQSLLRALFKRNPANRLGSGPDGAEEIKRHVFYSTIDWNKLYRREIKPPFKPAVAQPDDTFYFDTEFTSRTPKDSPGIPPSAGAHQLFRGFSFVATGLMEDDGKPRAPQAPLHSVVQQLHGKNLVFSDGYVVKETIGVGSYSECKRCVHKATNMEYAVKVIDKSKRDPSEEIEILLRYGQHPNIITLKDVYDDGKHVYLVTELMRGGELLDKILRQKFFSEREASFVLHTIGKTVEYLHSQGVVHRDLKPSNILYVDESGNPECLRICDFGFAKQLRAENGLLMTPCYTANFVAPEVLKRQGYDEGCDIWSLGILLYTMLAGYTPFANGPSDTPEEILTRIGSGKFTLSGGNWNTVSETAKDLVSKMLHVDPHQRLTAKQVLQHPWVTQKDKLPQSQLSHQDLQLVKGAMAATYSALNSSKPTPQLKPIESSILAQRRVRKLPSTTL
Serine/threonine-protein kinase PLK4 (Homo sapiens), sequence (O00444 whole entry): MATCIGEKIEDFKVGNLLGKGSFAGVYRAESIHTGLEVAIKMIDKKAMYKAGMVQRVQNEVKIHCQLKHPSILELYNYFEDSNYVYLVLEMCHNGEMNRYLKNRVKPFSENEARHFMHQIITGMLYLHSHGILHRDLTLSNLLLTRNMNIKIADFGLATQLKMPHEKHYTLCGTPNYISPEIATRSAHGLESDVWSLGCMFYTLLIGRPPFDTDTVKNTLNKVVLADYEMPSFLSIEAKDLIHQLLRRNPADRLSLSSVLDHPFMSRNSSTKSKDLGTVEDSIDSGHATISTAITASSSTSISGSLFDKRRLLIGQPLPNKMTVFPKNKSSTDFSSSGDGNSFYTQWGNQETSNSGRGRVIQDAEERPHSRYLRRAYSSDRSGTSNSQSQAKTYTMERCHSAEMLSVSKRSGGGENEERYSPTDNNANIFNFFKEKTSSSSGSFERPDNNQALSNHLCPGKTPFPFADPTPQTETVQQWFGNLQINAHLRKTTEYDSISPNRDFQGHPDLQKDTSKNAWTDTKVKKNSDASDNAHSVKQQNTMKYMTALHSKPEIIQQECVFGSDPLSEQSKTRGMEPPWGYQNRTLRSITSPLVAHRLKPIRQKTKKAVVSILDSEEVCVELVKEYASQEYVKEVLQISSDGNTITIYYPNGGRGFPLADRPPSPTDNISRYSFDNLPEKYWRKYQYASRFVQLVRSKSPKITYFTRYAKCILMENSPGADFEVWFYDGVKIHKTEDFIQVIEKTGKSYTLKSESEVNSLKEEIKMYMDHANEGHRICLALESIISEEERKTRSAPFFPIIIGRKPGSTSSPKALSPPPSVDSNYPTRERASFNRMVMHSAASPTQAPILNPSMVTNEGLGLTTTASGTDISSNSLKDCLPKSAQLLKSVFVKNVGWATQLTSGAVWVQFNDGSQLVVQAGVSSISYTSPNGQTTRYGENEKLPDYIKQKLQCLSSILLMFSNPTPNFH
Serine/threonine-protein kinase Nek7, sequence (Q8TDX7 whole entry, looked up): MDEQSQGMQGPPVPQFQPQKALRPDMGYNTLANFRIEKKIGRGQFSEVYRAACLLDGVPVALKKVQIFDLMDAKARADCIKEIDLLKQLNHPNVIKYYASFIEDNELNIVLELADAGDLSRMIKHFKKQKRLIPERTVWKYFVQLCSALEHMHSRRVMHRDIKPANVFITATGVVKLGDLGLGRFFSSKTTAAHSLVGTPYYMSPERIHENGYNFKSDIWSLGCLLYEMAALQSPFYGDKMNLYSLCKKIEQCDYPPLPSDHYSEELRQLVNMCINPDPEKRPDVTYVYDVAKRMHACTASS
Mitogen-activated protein kinase 3, sequence (P27361 whole entry): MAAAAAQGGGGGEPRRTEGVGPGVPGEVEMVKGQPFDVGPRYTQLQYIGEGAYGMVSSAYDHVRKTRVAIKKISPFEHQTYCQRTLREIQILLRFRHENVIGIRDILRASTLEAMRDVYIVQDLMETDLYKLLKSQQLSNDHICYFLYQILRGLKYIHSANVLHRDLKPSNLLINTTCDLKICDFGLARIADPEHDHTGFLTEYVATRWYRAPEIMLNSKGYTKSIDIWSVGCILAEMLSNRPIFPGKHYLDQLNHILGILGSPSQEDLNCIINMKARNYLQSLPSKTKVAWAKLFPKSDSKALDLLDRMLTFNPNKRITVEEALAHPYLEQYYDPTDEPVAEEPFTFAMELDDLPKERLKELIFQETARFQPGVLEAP
Calcium/calmodulin-dependent protein kinase type 1D, sequence (Q8IU85 whole entry, looked up, the tested form may be a part): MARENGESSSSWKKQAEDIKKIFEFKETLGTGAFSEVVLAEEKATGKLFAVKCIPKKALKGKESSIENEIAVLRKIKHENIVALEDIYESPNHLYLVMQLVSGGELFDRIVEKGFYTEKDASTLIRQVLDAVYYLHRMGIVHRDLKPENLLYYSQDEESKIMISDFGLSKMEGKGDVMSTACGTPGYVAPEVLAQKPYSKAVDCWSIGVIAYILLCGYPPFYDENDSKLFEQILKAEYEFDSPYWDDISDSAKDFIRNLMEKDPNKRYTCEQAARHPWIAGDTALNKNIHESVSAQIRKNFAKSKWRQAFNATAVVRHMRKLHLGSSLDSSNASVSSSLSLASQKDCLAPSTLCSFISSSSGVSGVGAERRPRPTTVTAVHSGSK

## CCOc1cc(N2CCC(O)CC2)ccc1Nc1ncc2c(n1)N(C)c1ccccc1C(=O)N2C
[1]
  Activity: 2.8%
[2]
  IC50: > 50 µM
[3]
  inhibition: -2.3%
[4]
  inhibition: 26.2%
[5]
  inhibition at 2 µM: 6.4%
[6]
  inhibition: 4.7%
[7]
  inhibition: 7.3%
Wee1-like protein kinase
  inhibition: 4.1%
[8]
  inhibition at 10 µM: -23%
[9]
  inhibition: 13.6%
[10]
  inhibition: 3.7%
